Experimental data pooled from the literature.
Protocols differ between the studies behind these lines.
Organism: Pseudomonas aeruginosa
Read-out: microbial growth

SMILES	technique	strain	time	notes	MIC
CN(C)[C@@H]1C(O)=C(C(N)=O)C(=O)[C@@]2(O)C(O)=C3C(=O)c4c(O)c(NC(=O)CNC(C)(C)C)nc(Cl)c4C[C@H]3C[C@@H]12.Cl.Cl.Cl	broth dilution	ATCC27853	–	–	> 32 µg/mL
Cc1ccc2nc(-c3ccc(Cl)cc3)n(Cc3ccccc3Cl)c2c1	broth dilution	ATCC27853	–	–	512 µg/mL
CC(C)Oc1c(NC(=O)c2ccc(NC(=O)[C@H](CC(N)=O)NC(=O)c3ccc(NC(=O)c4ccccc4[N+](=O)[O-])cc3)cc2)ccc(C(=O)Nc2ccc(C(=O)O)cc2)c1O	–	PA14	–	–	> 64 µg/mL
CN(C)[C@@H]1C(O)=C(C(N)=O)C(=O)[C@@]2(O)C(O)=C3C(=O)c4c(cc5ccc(CN6CCCC6)cc5c4O)C[C@H]3C[C@@H]12	broth dilution	ATCC27853	–	–	32 µg/mL
CC(C)(C)Oc1ccc(CC2NC(=O)C(C(=O)NC(C(=O)NC3C(=O)N4C3SC(C)(C)C4C(=O)O)c3ccccc3)=C2O)cc1 (centres unmarked)	–	–	–	–	12.5 µg/mL
CC(C)Oc1c(NC(=O)c2ccc(NC(=O)[C@H](CC(N)=O)NC(=O)c3ccc(NC(=O)c4ccc([N+](=O)[O-])c5cccnc45)cc3)cc2)ccc(C(=O)Nc2ccc(C(=O)O)cc2)c1O	–	PA14	–	–	> 64 µg/mL
O=C(CCCCCC[P+](c1ccccc1)(c1ccccc1)c1ccccc1)Nc1ccc(O)c(O)c1.[Br-]	broth dilution	ATCC27853	18 h	–	> 32 µg/mL
CCCCCCC#Cc1cncc(-c2nnc(SCc3ccc(Cl)cc3)n2C2CC2)c1	–	–	–	–	≥ 20 µg/mL
Cc1ccc(C)n1-c1ccc(-c2nnc(-c3ccccc3Cl)[nH]2)cc1	broth dilution	ATCC10145	18 h	–	250 µg/mL
COc1c(C)c(OC)c(C(=O)/C=C/c2ccccc2)c(OC)c1C	broth dilution	ATCC27853	–	–	5000 µg/mL
CN(C)[C@@H]1C(O)=C(C(N)=O)C(=O)[C@@]2(O)C(O)=C3C(=O)c4c(O)c(N)nc(F)c4C[C@H]3C[C@@H]12.Cl.Cl	broth dilution	ATCC27853	–	–	4 µg/mL
CCCCCCC#Cc1cncc(-c2nnc(SCc3ccc([N+](=O)[O-])o3)n2C)c1	–	–	–	–	≥ 20 µg/mL
[H]/N=C(/N)N[C@H]1[C@H](O)[C@@H](O)[C@H](O[C@@H]2O[C@@H](C)[C@](O)(C=O)[C@H]2O[C@@H]2O[C@@H](CO)[C@H](O)[C@@H](O)[C@@H]2NC)[C@@H](N/C(N)=N\[H])[C@@H]1O	broth dilution	PAO1	–	–	64 µg/mL
C/C(O)=C1\C(=O)C(CC(C)C)N(C(=O)C=Cc2ccccc2)C1=O (centres unmarked)	–	PA01	–	–	> 200 µg/mL
Cc1nc(Cl)c2c(c1O)C(=O)C1=C(O)[C@]3(O)C(=O)C(C(N)=O)=C(O)[C@@H](N(C)C)[C@@H]3C[C@@H]1C2.Cl	broth dilution	ATCC27853	–	–	> 32 µg/mL
CC(C)Oc1c(NC(=O)c2ccc(NC(=O)[C@H](CC(N)=O)NC(=O)c3ccc(NC(=O)c4ccc(C#N)cc4)cc3)cc2)ccc(C(=O)NC2CCNCC2)c1O	–	PA14	–	–	> 64 µg/mL
O=C(O)c1cn(C2CC2)c2cc(N3CCNCC3)c(F)cc2c1=O	broth dilution	–	24 h	–	9.43 µM
CCCCCCC/C=C/C(=O)N1C(=O)/C(=C(\O)c2ccncc2)C(=O)C1CC(C)C (centres unmarked)	–	PA01	–	–	> 200 µg/mL
O=C(Nc1ccc2c(c1)OC(F)(F)O2)Nc1ccc(Cl)c(C(F)(F)F)c1	–	DSM19882	–	–	> 100 µM
CCCCCCCC(=O)Oc1c(C)c(O)c(C(=O)/C=C/c2ccccc2)c(OC)c1C	broth dilution	ATCC27853	–	–	5000 µg/mL
CC[C@H]1OC(=O)[C@H](C)[C@@H](O[C@H]2C[C@@](C)(OC)[C@@H](O)[C@H](C)O2)[C@H](C)[C@@H](O[C@@H]2O[C@H](C)C[C@H](N(C)C)[C@H]2O)[C@](C)(O)C[C@@H](C)CN(C)[C@H](C)[C@@H](O)[C@]1(C)O	broth dilution	–	–	–	100 µg/mL
CCCCCCC/C=C/C(=O)N1C(=O)/C(=C(\O)c2ccccc2)C(=O)C1CC(C)C (centres unmarked)	–	PA01	–	–	> 200 µg/mL
COc1c(C(=O)Nc2ccc(C(=O)O)cc2)ccc2nc(-c3cc(NC(=O)C(CC(N)=O)NC(=O)c4ccc(NC(=O)c5ccc(C#N)cc5)cc4)cn3C)[nH]c12 (centres unmarked)	–	PA14	–	–	> 64 µg/mL
Clc1ccccc1NCc1ccc(Oc2ccccn2)cc1	–	–	–	–	> 25 µg/mL
Cc1ccc(C)n1-c1ccc(-c2n[nH]c(=S)[nH]2)cc1	broth dilution	ATCC10145	18 h	–	8 µg/mL

SMILES	technique	strain	time	notes	MIC
CC1(C)S[C@@H]2[C@H](NC(=O)C(C(=O)O)c3ccccc3)C(=O)N2[C@H]1C(=O)O (some centres unmarked)	broth dilution	–	–	clinical isolate	> 200 µM
CC(C)Oc1c(NC(=O)c2ccc(NC(=O)[C@H](CC(N)=O)NC(=O)c3ccc(NC(=O)c4ccc(NC(=O)c5ccc([N+](=O)[O-])cc5)cc4)cc3)cc2)ccc(C(=O)Nc2ccc(C(=O)O)cc2)c1O	–	PA14	–	–	> 64 µg/mL
CC1=NN(CNc2ccc(C(=O)O)cc2)C(=O)C1=NNn1c(-c2ccccc2)nc2ccccc2c1=O	broth dilution	–	24 h	–	50.5 µM
O=C(O)c1cn(C2CC2)c2cc(N3CCNCC3)c(F)cc2c1=O	broth dilution	ATCC27853	–	–	16 µg/mL
CC1=NN(CNc2c(O)c(S(=O)(=O)O)cc3ccccc23)C(=O)C1=NNn1c(-c2ccccc2)nc2ccccc2c1=O	broth dilution	–	24 h	–	41.8 µM
CN(C)[C@@H]1C(O)=C(C(N)=O)C(=O)[C@@]2(O)C(O)=C3C(=O)c4c(cc5ccc(-c6cccnc6)cc5c4O)C[C@H]3C[C@@H]12	broth dilution	ATCC27853	–	–	32 µg/mL
CC(C)Oc1c(NC(=O)c2ccc(NC(=O)[C@H](CC(N)=O)NC(=O)c3ccc(NC(=O)Cc4ccc(C#N)cc4)cc3)cc2)ccc(C(=O)Nc2ccc(C(=O)O)cc2)c1O	–	PA14	–	–	> 64 µg/mL
O=c1cc(-c2ccc(O)cc2)oc2cc(O)cc(O)c12	broth dilution	PAO1	–	–	128 µg/mL
NC1CCCCc2c1[nH]c1ccc(Br)cc21 (centres unmarked)	broth dilution	PAO1	18 h	–	128 µg/mL
Cc1ccc(C)n1-c1ccc(-c2nnc(-c3cccc([N+](=O)[O-])c3)[nH]2)cc1	broth dilution	ATCC10145	18 h	–	250 µg/mL
O=C(O)c1cn(C2CC2)c2cc(N3CCNCC3)c(F)cc2c1=O	–	–	–	–	1.6 µg/mL
CN(C)[C@@H]1C(O)=C(C(N)=O)C(=O)[C@@]2(O)C(O)=C3C(=O)c4c(cnc(-c5ccccc5)c4O)C[C@H]3C[C@@H]12.Cl.Cl	broth dilution	ATCC27853	–	–	> 32 µg/mL
CC1(C)SC2C(NC(=O)C(NC(=O)C3=C(O)C(Cc4ccc(F)cc4)NC3=O)c3ccccc3)C(=O)N2C1C(=O)O (centres unmarked)	–	–	–	–	25 µg/mL
O=[N+]([O-])c1ccc(O)c2ncccc12	broth dilution	ATCC27853	–	–	16 µg/mL
CC1(C)SC2C(NC(=O)C(NC(=O)C3=C(O)C(c4ccccc4)NC3=O)c3ccccc3)C(=O)N2C1C(=O)O (centres unmarked)	–	–	–	–	50 µg/mL
CC(C)Oc1c(NC(=O)c2ccc(NC(=O)[C@H](CC(N)=O)NC(=O)c3cccc(-c4cccc(C#N)c4)c3)cc2)ccc(C(=O)Nc2ccc(C(=O)O)cc2)c1O	–	PA14	–	–	> 64 µg/mL
COc1c(C)c(OC(=O)c2ccccc2)c(C)c(O)c1C(=O)/C=C/c1ccccc1	broth dilution	ATCC27853	–	–	5000 µg/mL
COc1ncc(O)c2c1C[C@H]1C[C@H]3[C@H](N(C)C)C(O)=C(C(N)=O)C(=O)[C@@]3(O)C(O)=C1C2=O.Cl.Cl	broth dilution	ATCC27853	–	–	> 32 µg/mL
CC(C)Oc1c(NC(=O)c2ccc(NC(=O)[C@H](CC(N)=O)NC(=O)c3ccc(NC(=O)c4ccc(C#N)cc4)cc3)cc2)ccc(C(=O)Nc2cc(C(=O)O)n(C)c2)c1O	–	PA14	–	–	> 64 µg/mL
CN(C)[C@@H]1C(O)=C(C(N)=O)C(=O)[C@@]2(O)C(O)=C3C(=O)c4c(O)cnc(Cl)c4C[C@H]3C[C@@H]12.Cl	broth dilution	ATCC27853	–	–	> 32 µg/mL
Cc1cccc2nc(-c3ccc([N+](=O)[O-])o3)[nH]c12	broth dilution	ATCC27853	–	–	> 64 µg/mL
COc1ccc(-c2nc3ccccc3n2Cc2ccccc2)cc1OC	broth dilution	ATCC27853	–	–	256 µg/mL
CN(Cc1ccc2cc3c(c(O)c2c1)C(=O)C1=C(O)[C@]2(O)C(=O)C(C(N)=O)=C(O)[C@@H](N(C)C)[C@@H]2C[C@@H]1C3)c1ccccc1	broth dilution	ATCC27853	–	–	32 µg/mL
Clc1cccc(NCc2ccc(Oc3ccccn3)cc2)c1	–	–	–	–	> 50 µg/mL
O=C(Cc1ccc(O)c(O)c1)NCCCCCCCC[P+](c1ccccc1)(c1ccccc1)c1ccccc1.[Br-]	broth dilution	ATCC27853	18 h	–	> 32 µg/mL
